Test results published in ChEMBL document CHEMBL3860048 (J Med Chem, 2016).
The source made the active and inactive calls. The rule behind the calls is not given here. Where a SMILES comes first, the peptide text is derived from it. [ ]: non-standard residue; d: D form. Phe(3-F) = N[C@@H](Cc1cccc(F)c1)C(=O)O; Arg(Me) = CNC(=N)NCCC[C@H](N)C(=O)O; Hyp = O=C(O)[C@@H]1C[C@@H](O)CN1; Aib = CC(C)(N)C(=O)O; azaGly = NNC(=O)O

Key:
[1] = Inhibition of testosterone levels in sc dosed Crl:CD(SD) rat plasma assessed as compound dosing causing plasma testosterone level <0.04 ng/ml in all tested animals administered as continuous dosing through alzet osmotic pump for 1 to 4 weeks by radio-immunoassay; type: functional
Rattus norvegicus [2] = assay: Inhibition of testosterone levels in Crl:CD(SD) rat plasma assessed as plasma testosterone level <0.04 ng/ml at 100 pmol/hr, sc administered as continuous dosing through alzet osmotic pump for 4 weeks by radioimmunoassay; type: functional, organism-based
Method in brief: (§1)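 Peptide dissolved in 50% DMSO at 3, 10, 30 or 100 µM, loaded into ALZET osmotic pumps for 3 to 100 pmol/h. Pumps implanted sc in 5 Crl:CD(SD) male rats. Plasma testosterone measured by RIA after 1 or 4 weeks. Values below the 0.04 ng/mL detection limit were treated as 0.04. Count of rats below the limit.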

[3] = Solubility of the compound in water at 20 mg/ml; type: physicochemical; conditions: buffer
Rattus norvegicus [4] = assay: Inhibition of testosterone levels in CD(SD) rat assessed as plasma testosterone level <0.04 ng/ml at 0.1 nmol/hr, sc administered continuously for 6 days through alzet osmotic pump measured after 6 days by radio-immunoassay; type: functional, organism-based
[5] = Cmax in Sprague-Dawley rat plasma at 1 mg/kg, sc by LC/MS analysis; type: ADME, organism-based; design: dose 1 mg/kg, route subcutaneous
Method in brief: (§2)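 Single subcutaneous 1 mg/kg dose to SD rats (n=3 per group). Plasma drawn at 5, 10, 15, 30 min and 1, 2, 4, 8, 24 h. Proteins removed with 0.2% formic acid/methanol (1:4, v/v) plus acetonitrile, centrifuged, supernatant diluted in 0.4% aqueous formic acid, then measured by LC/MS. Noncompartmental analysis per rat, mean ± SD.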

[6] = Conformational changes of the compound in distilled water assessed as decrease in beta-sheet content at 0.1 mg/ml by preliminary circular dichroism analysis; design: scale not given: the % may be the effect or the level left
Rattus norvegicus [7] = assay: Inhibition of testosterone levels in Crl:CD(SD) rat plasma assessed as plasma testosterone level <0.04 ng/ml at 30 pmol/hr, sc administered as continuous dosing through alzet osmotic pump for 1 week by radio-immunoassay; type: functional, organism-based; method in brief: as §1
Rattus norvegicus [8] = assay: Inhibition of testosterone levels in Crl:CD(SD) rat plasma assessed as plasma testosterone level <0.04 ng/ml at 100 pmol/hr, sc administered as continuous dosing through alzet osmotic pump for 1 week by radioimmunoassay; type: functional, organism-based; method in brief: as §1
KiSS-1 receptor [9] = target: KiSS-1 receptor (Rattus norvegicus, UniProt Q924U1); assay: Agonist activity at rat KISS1R expressed in CHO/dhfr cells assessed as increase in intracellular Ca2+ levels measured for 180 secs by Fluo 3-AM dye based FLIPR assay; type: functional, cell-based
KiSS-1 receptor [10] = target: KiSS-1 receptor (Homo sapiens, UniProt Q969F8); assay: Agonist activity at human KISS1R expressed in CHO/dhfr cells assessed as increase in intracellular Ca2+ levels measured for 180 secs by Fluo 3-AM dye based FLIPR assay; type: functional, cell-based
Method in brief: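 CHO cells expressing human KISS1R; FLIPR recording of ligand-induced [Ca2+]i rise over time. Maximum response taken and expressed as percent of the response to a maximal concentration of metastin(45-54). EC50 = concentration giving half-maximal mobilization, from nonlinear regression of smoothed data. Reported as ratio to the metastin(45-54) EC50.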

Rattus norvegicus [11] = assay: Inhibition of testosterone levels in CD(SD) rat assessed as plasma testosterone level <0.04 ng/ml at 0.01 nmol/hr, sc administered continuously for 6 days through alzet osmotic pump measured after 6 days by radio-immunoassay; type: functional, organism-based
Rattus norvegicus [12] = assay: Inhibition of testosterone levels in CD(SD) rat assessed as plasma testosterone level <0.04 ng/ml at 0.03 nmol/hr, sc administered continuously for 6 days through alzet osmotic pump measured after 6 days by radio-immunoassay; type: functional, organism-based
[13] = Volume of distribution in steady state in Sprague-Dawley rat plasma at 1 mg/kg, iv up to 24 hrs by LC/MS analysis; type: ADME, organism-based; conditions: read-out: Vdss
Method in brief: (§3)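 Single intravenous 1 mg/kg bolus to SD rats (n=3 per group). Blood sampled at 5, 10, 15, 30 min and 1, 2, 4, 8, 24 h. Plasma deproteinized with 0.2% formic acid/methanol (1:4, v/v) plus acetonitrile, spun 15,000 rpm for 5 min, supernatant treated with 0.4% aqueous formic acid and spun again, then quantified by LC/MS. Noncompartmental parameters per rat, reported as mean ± SD.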

Rattus norvegicus [14] = assay: Inhibition of testosterone levels in Crl:CD(SD) rat plasma assessed as plasma testosterone level <0.04 ng/ml at 10 pmol/hr, sc administered as continuous dosing through alzet osmotic pump for 1 week by radio-immunoassay; type: functional, organism-based; method in brief: as §1
[15] = Bioavailability in Sprague-Dawley rat plasma at 1 mg/kg, sc up to 24 hrs by LC/MS analysis; type: ADME, organism-based; method in brief: as §2
[16] = AUC (0 to 24 hrs) in Sprague-Dawley rat plasma at 1 mg/kg, sc by LC/MS analysis; type: ADME, organism-based; design: dose 1 mg/kg, time < 24 hr, route subcutaneous; method in brief: as §2
[17] = Plasma concentration in Sprague-Dawley rat at 1 mg/kg, iv after 5 mins by LC/MS analysis; type: ADME, organism-based; method in brief: as §3
[18] = Tmax in Sprague-Dawley rat plasma at 1 mg/kg, sc by LC/MS analysis; type: ADME, organism-based; method in brief: as §2
[19] = MRT in Sprague-Dawley rat plasma at 1 mg/kg, iv by LC/MS analysis; type: ADME, organism-based; method in brief: as §3
[20] = AUC (0 to 24 hrs) in Sprague-Dawley rat plasma at 1 mg/kg, iv up to 24 hrs by LC/MS analysis; type: ADME, organism-based; design: dose 1 mg/kg, time < 24 hr, route intravenous; method in brief: as §3
[21] = MRT in Sprague-Dawley rat plasma at 1 mg/kg, sc by LC/MS analysis; type: ADME, organism-based; method in brief: as §2
[22] = Total clearance in Sprague-Dawley rat plasma at 1 mg/kg, iv up to 24 hrs by LC/MS analysis; type: ADME, organism-based; method in brief: as §3

KiSS-1 receptor (Homo sapiens, UniProt Q969F8), sequence (Q969F8 whole entry): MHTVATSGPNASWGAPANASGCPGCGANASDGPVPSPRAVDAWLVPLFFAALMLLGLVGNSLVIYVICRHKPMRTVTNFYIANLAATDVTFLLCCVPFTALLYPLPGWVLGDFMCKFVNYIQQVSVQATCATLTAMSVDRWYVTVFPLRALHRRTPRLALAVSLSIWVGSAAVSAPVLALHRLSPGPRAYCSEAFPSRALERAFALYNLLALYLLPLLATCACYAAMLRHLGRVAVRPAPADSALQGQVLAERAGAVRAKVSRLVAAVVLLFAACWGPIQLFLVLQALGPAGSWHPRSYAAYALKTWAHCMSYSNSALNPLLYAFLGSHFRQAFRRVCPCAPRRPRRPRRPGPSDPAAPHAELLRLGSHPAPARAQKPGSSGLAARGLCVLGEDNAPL
KiSS-1 receptor (Rattus norvegicus, UniProt Q924U1), sequence (Q924U1 whole entry): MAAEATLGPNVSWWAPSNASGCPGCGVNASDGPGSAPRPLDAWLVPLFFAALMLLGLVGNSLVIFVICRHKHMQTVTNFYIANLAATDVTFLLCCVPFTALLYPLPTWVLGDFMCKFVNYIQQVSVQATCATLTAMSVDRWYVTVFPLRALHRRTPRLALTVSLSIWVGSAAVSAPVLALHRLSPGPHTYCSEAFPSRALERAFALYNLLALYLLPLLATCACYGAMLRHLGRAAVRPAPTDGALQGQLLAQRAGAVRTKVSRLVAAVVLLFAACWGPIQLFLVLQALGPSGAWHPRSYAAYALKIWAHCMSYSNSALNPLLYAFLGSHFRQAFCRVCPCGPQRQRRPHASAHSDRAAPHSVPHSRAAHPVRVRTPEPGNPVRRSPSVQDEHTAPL

Row | Compound | solubility [3] | EC50 (KiSS-1 receptor [9]) | EC50 (KiSS-1 receptor [10]) | inhibition (Rattus norvegicus [11]) | inhibition (Rattus norvegicus [12]) | other results
1 | CNC(=N)NCCC[C@H](NC(=O)[C@H](CC(C)C)NC(=O)NNC(=O)[C@H](Cc1ccccc1)NC(=O)[C@@H](NC(=O)[C@H](CC(N)=O)NC(=O)[C@@H](Cc1c[nH]c2ccccc12)NC(=O)[C@@H](Cc1ccc(O)cc1)NC(C)=O)[C@@H](C)O)C(=O)N[C@@H](Cc1c[nH]c2ccccc12)C(N)=O | Soluble | – | – | – | – | MED [1]: 100 pmol/h; inhibition (Rattus norvegicus [2]): Active; inhibition (Rattus norvegicus [4]): Active; Cmax [5]: 100 ng/mL; Activity [6]: 34.8%; inhibition (Rattus norvegicus [7]): Active; inhibition (Rattus norvegicus [8]): Active
2 | CNC(=N)NCCC[C@H](NC(=O)[C@H](CC(C)C)NC(=O)NNC(=O)[C@H](Cc1ccccc1)NC(=O)[C@@H](NC(=O)[C@H](CC(N)=O)NC(=O)[C@@H](CCC(=O)O)NC(=O)[C@@H](Cc1ccc(O)cc1)NC(C)=O)[C@@H](C)O)C(=O)N[C@@H](Cc1c[nH]c2ccccc12)C(N)=O | – | 40 nM | 22 nM | – | – | inhibition (Rattus norvegicus [4]): Active
3 | CNC(=N)NCCC[C@H](NC(=O)[C@H](CC(C)C)NC(=O)NNC(=O)[C@H](Cc1cccc(F)c1)NC(=O)[C@@H](NC(=O)[C@H](CC(N)=O)NC(=O)[C@@H]1C[C@@H](O)CN1C(=O)[C@@H](Cc1ccc(O)cc1)NC(C)=O)[C@@H](C)O)C(=O)N[C@@H](Cc1c[nH]c2ccccc12)C(N)=O (Ac-[dY][Hyp]NT[Phe(3-F)][azaGly]L[Arg(Me)]W-NH2) | – | 8.5 nM | 0.75 nM | Active | – | –
4 | CNC(=N)NCCC[C@H](NC(=O)[C@H](CC(C)C)NC(=O)NNC(=O)[C@H](Cc1ccccc1)NC(=O)[C@@H](NC(=O)[C@H](CC(N)=O)NC(=O)CNC(=O)[C@@H](Cc1ccc(O)cc1)NC(C)=O)[C@@H](C)O)C(=O)N[C@@H](Cc1c[nH]c2ccccc12)C(N)=O (Ac-[dY]GNTF[azaGly]L[Arg(Me)]W-NH2) | Soluble | 46 nM | 5.2 nM | – | Active | –
5 | CNC(=N)NCCC[C@H](NC(=O)[C@H](CC(C)C)NC(=O)NNC(=O)[C@H](Cc1ccccc1)NC(=O)[C@@H](NC(=O)[C@H](CC(N)=O)NC(=O)[C@@H]1CCCN1C(=O)[C@@H](Cc1ccc(O)cc1)NC(C)=O)[C@@H](C)O)C(=O)N[C@@H](Cc1c[nH]c2ccccc12)C(N)=O | – | 9.3 nM | 0.48 nM | Active | – | –
6 | CNC(=N)NCCC[C@H](NC(=O)[C@H](CC(C)C)NC(=O)NNC(=O)[C@H](Cc1cccc(F)c1)NC(=O)[C@@H](NC(=O)[C@H](CC(N)=O)NC(=O)[C@H](CCCCN)NC(=O)[C@@H](Cc1ccc(O)cc1)NC(C)=O)[C@@H](C)O)C(=O)N[C@@H](Cc1c[nH]c2ccccc12)C(N)=O (Ac-[dY]KNT[Phe(3-F)][azaGly]L[Arg(Me)]W-NH2) | Soluble | 7.1 nM | 0.43 nM | – | – | –
7 | CNC(=N)NCCC[C@H](NC(=O)[C@H](CC(C)C)NC(=O)NNC(=O)[C@H](Cc1ccccc1)NC(=O)[C@@H](NC(=O)[C@H](CC(N)=O)NC(=O)C(C)(C)NC(=O)[C@@H](Cc1ccc(O)cc1)NC(C)=O)[C@@H](C)O)C(=O)N[C@@H](Cc1c[nH]c2ccccc12)C(N)=O (Ac-[dY][Aib]NTF[azaGly]L[Arg(Me)]W-NH2) | Soluble | 17 nM | 2.4 nM | – | Active | –
8 | CNC(=N)NCCC[C@H](NC(=O)[C@H](CC(C)C)NC(=O)NNC(=O)[C@H](Cc1ccccc1)NC(=O)[C@@H](NC(=O)[C@H](CC(N)=O)NC(=O)[C@H](Cc1c[nH]c2ccccc12)NC(=O)[C@@H](Cc1ccc(O)cc1)NC(C)=O)[C@@H](C)O)C(=O)N[C@@H](Cc1c[nH]c2ccccc12)C(N)=O | Insoluble | 4.8 nM | 0.61 nM | Active | – | –
9 | CNC(=N)NCCC[C@H](NC(=O)[C@H](CC(C)C)NC(=O)NNC(=O)[C@H](Cc1ccccc1)NC(=O)[C@@H](NC(=O)[C@H](CC(N)=O)NC(=O)[C@@H](CCCCN)NC(=O)[C@@H](Cc1ccc(O)cc1)NC(C)=O)[C@@H](C)O)C(=O)N[C@@H](Cc1c[nH]c2ccccc12)C(N)=O | – | 18 nM | 3.6 nM | – | – | inhibition (Rattus norvegicus [4]): Active
10 | CNC(=N)NCCC[C@H](NC(=O)[C@H](CC(C)C)NC(=O)NNC(=O)[C@H](Cc1ccccc1)NC(=O)[C@@H](NC(=O)[C@H](CC(N)=O)NC(=O)[C@H](CCCCN)NC(=O)[C@@H](Cc1ccc(O)cc1)NC(C)=O)[C@@H](C)O)C(=O)N[C@@H](Cc1c[nH]c2ccccc12)C(N)=O | – | 6.8 nM | 1.6 nM | – | Active | –
11 | CNC(=N)NCCC[C@H](NC(=O)[C@H](CC(C)C)NC(=O)NNC(=O)[C@H](Cc1cccc(F)c1)NC(=O)[C@@H](NC(=O)[C@H](CC(N)=O)NC(=O)[C@H](CCC(=O)O)NC(=O)[C@@H](Cc1ccc(O)cc1)NC(C)=O)[C@@H](C)O)C(=O)N[C@@H](Cc1c[nH]c2ccccc12)C(N)=O (Ac-[dY]ENT[Phe(3-F)][azaGly]L[Arg(Me)]W-NH2) | Insoluble | 20 nM | 0.47 nM | Active | – | Vd [13]: 0.406 L/kg; inhibition (Rattus norvegicus [14]): Active; bioavailability [15]: 94.5%; AUC(0-t) at 24 h [16]: 1260 ng·h/mL; concentration at 5 min [17]: 2630 ng/mL; Cmax [5]: 703 ng/mL; inhibition (Rattus norvegicus [7]): Active; Tmax [18]: 23.4 min; MRT [19]: 31.8 min; AUC(0-t) at 24 h [20]: 1330 ng·h/mL; MRT [21]: 65.4 min; clearance [22]: 12.8 mL/min/kg
12 | CNC(=N)NCCC[C@H](NC(=O)[C@H](CC(C)C)NC(=O)NNC(=O)[C@H](Cc1ccc(F)cc1)NC(=O)[C@@H](NC(=O)[C@H](CC(N)=O)NC(=O)[C@@H](Cc1c[nH]c2ccccc12)NC(=O)[C@@H](Cc1ccc(O)cc1)NC(C)=O)[C@@H](C)O)C(=O)N[C@@H](Cc1c[nH]c2ccccc12)C(N)=O | – | 4.7 nM | 1.9 nM | – | Active | –
